Measurements pooled from the literature.
Target: G protein-coupled receptor kinase 4 (GRK4, Homo sapiens, UniProt P32298)

COc1cnc(Nc2cccc(S(N)(=O)=O)c2)nc1N1CCN(c2ccccc2)CC1  remaining binding (binding; competition with immobilised ligand; 1 µM): 100%
c1cnn2ncc(-c3ccnc(N4CCC45COC5)n3)c2c1  remaining binding (binding; 1 µM): 81%
CN(C)C(=O)Cn1cc(-c2nc([C@@](C)(c3ccc(-c4cnc(N)nc4)cc3)C3CC3)no2)cn1  remaining binding (cell-free assay; competition with immobilised ligand; 1 µM): 86%
CN(CCCC(F)(F)F)c1nccc(-c2cnn3ncccc23)n1  remaining binding (binding; 1 µM): 100%
O=C(Nc1c[nH]nc1C(=O)NC1CCNCC1)c1cc(F)cc(F)c1  remaining binding (binding; competition with immobilised ligand; 1 µM): 100%
Nc1c(C(=O)NCc2ccc(C(=O)NCCCC3CCCCC3)cc2)cnn1-c1ccccc1  remaining binding (cell-free assay; competition with immobilised ligand; 0.1 µM): 100%
C[C@@H](c1ccc(-n2cnc3c(N)ncnc32)cc1)N1CCc2nn(C)c(Cc3ccccc3)c2C1=O  remaining binding (binding; competition with immobilised ligand; 0.1 µM): 59%
O=C(c1ccc(Nc2ncc(Cl)c(-c3ccc(Cl)s3)n2)cc1)N1CCC(N2CCCC2)CC1  remaining binding (binding; competition with immobilised ligand; 1 µM): 1.1%
CNC(=O)[C@@H]1CC[C@@H](n2c(-c3ccc4cnccc4c3)nc3ccc(C(=O)NCc4cccc(C(N)=O)c4)cc32)C1  remaining binding (binding; competition with immobilised ligand; 1 µM): 93%
COc1ccnn2ncc(-c3ccnc(N(C)C)n3)c12  remaining binding (binding; 1 µM): 79%
FC(F)(F)Oc1cccc(-c2cnc3ccc(-c4ccncc4)nn23)c1  remaining binding (cell-free assay; competition with immobilised ligand; 5 µM): 43%
N[C@H]1CCN(c2nccc(-c3cnn4ncccc34)n2)C1  remaining binding (binding; 1 µM): 75%
c1cncc(-c2cccc(Nc3nccc(NC4CCCCC4)n3)c2)c1  remaining binding (binding; competition with immobilised ligand; 10 µM): 56%
O=C(NCCCC1CCCCC1)c1ccc(CNC(=O)c2cnn(-c3ccccc3)c2C(F)(F)F)cc1  remaining binding (cell-free assay; competition with immobilised ligand; 0.1 µM): 100%
O=C(c1ccc(Nc2nccc(-c3cc4ccccc4s3)n2)cc1)N1CCC(N2CCCC2)CC1  remaining binding (binding; competition with immobilised ligand; 1 µM): 0.4%
CCCOc1ccc([C@@H]2[C@@H](C(=O)O)[C@H](c3ccc4c(c3)OCO4)CN2CC(=O)Nc2c(CC)cccc2CC)cc1  remaining binding (cell-free assay; competition with immobilised ligand; 1 µM): 100%
Cc1cnn2ncc(-c3ccnc(N(C)C)n3)c2c1  remaining binding (binding; 1 µM): 55%
C[C@@]1(Cc2ccc(C#N)cc2)C(=O)N(c2cc(Cl)cc(Cl)c2)c2ncc(C(=O)NC3(c4nc(C5CCC5)no4)CC3)n21  remaining binding (cell-free assay; competition with immobilised ligand; 1 µM): 100%
Cc1cnc(Nc2ccc(C(=O)N3CCC(N4CCCC4)CC3)cc2)nc1-c1cc2ccccc2s1  remaining binding (binding; competition with immobilised ligand; 1 µM): 41%
N#CC1(c2ccccn2)CCN(Cc2cc(C(=O)N3CCCC3)c(=O)n3ccccc23)CC1  remaining binding (cell-free assay; competition with immobilised ligand; 1 µM): 86%
C[C@H]1CCN(c2nccc(-c3cnn4ncccc34)n2)C1  remaining binding (binding; 1 µM): 54%
